Substitutions are numbered along the chain they refer to.
Legend:
[1] = target: human ERβ LBD (Homo sapiens, UniProt Q92731); test: Competitive fluorescence polarization binding assay, ERβ
[2] = test system: LCC-2 cells; test: Cell viability assay on tamoxifen-resistant LCC-2 cells; type: cell-based; conditions: Homo sapiens, LCC2, read-out: LCC-2 IC50
[3] = target: ERβ (Homo sapiens, UniProt Q92731); test: ER transcriptional activity; type: cell-based
[4] = target: T1, ERα (Homo sapiens, UniProt P03372); test: Immunoblot analysis of ERα degradation in T-47D cells; type: cell-based; conditions: 5 μmol/L over 12 h
T1 sequence (P03372 1-595): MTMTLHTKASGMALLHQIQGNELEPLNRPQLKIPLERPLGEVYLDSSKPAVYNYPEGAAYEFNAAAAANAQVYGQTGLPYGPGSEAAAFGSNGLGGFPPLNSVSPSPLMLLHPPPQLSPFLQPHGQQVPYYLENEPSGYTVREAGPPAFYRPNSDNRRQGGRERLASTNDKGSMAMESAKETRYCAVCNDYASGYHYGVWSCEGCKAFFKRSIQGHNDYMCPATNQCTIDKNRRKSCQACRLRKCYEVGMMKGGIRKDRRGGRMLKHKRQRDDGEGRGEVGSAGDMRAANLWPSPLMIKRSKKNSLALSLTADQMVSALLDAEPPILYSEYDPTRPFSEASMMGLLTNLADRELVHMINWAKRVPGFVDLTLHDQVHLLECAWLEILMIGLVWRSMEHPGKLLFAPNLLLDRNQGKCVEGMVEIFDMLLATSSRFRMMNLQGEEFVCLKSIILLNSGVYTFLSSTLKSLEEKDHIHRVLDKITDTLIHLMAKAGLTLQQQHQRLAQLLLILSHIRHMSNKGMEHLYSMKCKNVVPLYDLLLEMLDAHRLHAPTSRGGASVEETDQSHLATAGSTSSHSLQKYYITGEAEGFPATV

[5] = target: T2, ERα C530S mutant (Homo sapiens, UniProt P03372, C530S); test: Immunoblot analysis of ERα C530S mutant protein in HEK-293T cells; type: cell-based; conditions: HEK-293T^C530S cells, compared with wild type
T2 sequence (P03372 1-595 C530S): T1 sequence (P03372 1-595) with C530S
How it was run: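 HEK-293T cells transfected with a plasmid carrying the single C530→S530 ERα point mutation, then treated with test compound. Cells lysed in RIPA buffer; proteins separated by SDS-PAGE and transferred to PVDF. Membranes blocked with 5% skim milk, probed overnight with rabbit anti-ERα and mouse anti-β-actin (loading control), then goat anti-rabbit secondary for 1 h. Developed by ECL.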

[6] = test system: ERα^WT and ERα^MUT BC cell lines (MCF-7, LCC-2, T-47D, T-47D^D538G, T-47D^Y537S); test: Apoptosis by flow cytometry; type: cell-based, human; conditions: 5 μmol/L, 48 h
[7] = test system: MCF-7 tumor xenograft; test: MCF-7 tumor xenograft model in BALB/c nude mice; type: in vivo
How it was run: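 Female BALB/c nude mice (15–18 g, 5 weeks old) received 1 × 10⁷ MCF-7 cells in 100 μL PBS into the right axillary mammary fat pad. Tumour volume (W² × L × 0.5) and body weight were measured every 2 days. Mice were sacrificed on Day 33. Tumours were assessed by IHC (Ki-67, ERα) and ERα Western blot.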

human ERβ LBD, sequence (Q92731 264-498 limits assumed): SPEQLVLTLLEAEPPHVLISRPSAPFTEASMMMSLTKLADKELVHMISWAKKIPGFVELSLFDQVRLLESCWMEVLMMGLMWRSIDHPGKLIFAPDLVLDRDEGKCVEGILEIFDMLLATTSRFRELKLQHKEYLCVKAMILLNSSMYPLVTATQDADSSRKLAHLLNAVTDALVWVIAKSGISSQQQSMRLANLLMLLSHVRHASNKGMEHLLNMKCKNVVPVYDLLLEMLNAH
ERβ, sequence (Q92731 whole entry): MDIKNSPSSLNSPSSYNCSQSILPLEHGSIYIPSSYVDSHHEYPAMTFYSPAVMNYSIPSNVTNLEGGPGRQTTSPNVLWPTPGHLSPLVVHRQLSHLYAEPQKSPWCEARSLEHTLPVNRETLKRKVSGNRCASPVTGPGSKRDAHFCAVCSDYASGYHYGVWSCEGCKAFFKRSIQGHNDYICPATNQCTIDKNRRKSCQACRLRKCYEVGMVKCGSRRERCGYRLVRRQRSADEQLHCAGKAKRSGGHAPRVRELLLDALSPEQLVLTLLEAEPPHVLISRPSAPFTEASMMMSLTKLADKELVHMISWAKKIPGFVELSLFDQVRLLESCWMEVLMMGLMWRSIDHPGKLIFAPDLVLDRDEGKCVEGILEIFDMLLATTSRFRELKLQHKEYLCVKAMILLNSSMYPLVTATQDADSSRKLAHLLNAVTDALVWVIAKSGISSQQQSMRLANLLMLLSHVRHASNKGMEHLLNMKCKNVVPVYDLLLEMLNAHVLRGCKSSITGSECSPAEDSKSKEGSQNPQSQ

For CC(C)=CC(=O)Nc1ccc(C2=C(c3ccc(O)cc3)C3OC2CC3S(=O)(=O)N(CC(F)(F)F)c2ccc(O)cc2)cc1 (stereo not drawn) [Compound 29c, N-(4-(3-(4-Hydroxyphenyl)-5-(N-(4-hydroxyphenyl)-N-(2,2,2-trifluoroethyl)sulfamoyl)-7-oxabicyclo[2.2.1]hept-2-en-2-yl)phenyl)-3-methylbut-2-enamide], the Ki [1] was 10.9 nM, the “RBA ERβ” value ([1]; IC50 estradiol/IC50 compound × 100, estradiol = 100%) was 0.61 ± 0.11% and the IC50 [2] was 2100 ± 370 nM. For the same compound, the “Agonist mode ERβ Eff (%E2)” value ([3]; control as 0%, 10 nmol/L E2 as 100%) was 19 ± 1 %E2, the “Antagonist mode ERβ Eff (%E2)” value ([3]; with 10 nmol/L 17β-estradiol) was 27 ± 2 %E2 and the “ERα degradation time course, T-47D” value [4] was “completely degraded”. For the same compound, the “ERα C530S degradation ability” value [5] was “decreased”, the Induction of apoptosis [6] was “significantly induced apoptosis” and the “ERα level in xenograft tumors (IHC, Western blot)” value ([7]; 4 mg/kg ip) was “significantly degrade ERα”. The “TGI (tumor growth inhibition)” value ([7]; 4 mg/kg ip every other day, Day 32) was 92%, the “Tumor weight, 29c compared with Ful” value ([7]; both at 2 mg/kg) was “no statistically significant difference in tumor weight” and the “H&E analysis of main visceral organs” value ([7]; heart, liver, spleen, kidney, ip administration) was “did not show significant changes in the main visceral organs”. For the same compound, the “Body weight of mice” value ([7]; ip 2 or 4 mg/kg every other day) was “did not apparently reduce mice body weight”, the “Tumor cell proliferation (Ki-67 IHC)” value ([7]; ip administration) was “significantly reduced tumor cell proliferation” and the “Tumor growth inhibition activity” value ([7]; ip dose of 2 or 4 mg/kg) was “significant tumor growth inhibition”.
